# STEP block: STEP phosphatase inhibitors, primary screen, biochemical, fluorescence intensity, uHTS; Tyrosine-protein phosphatase non-receptor type 5 (Homo sapiens), P54829; recombinant STEP, OMFP fluorogenic substrate; inhibition, % at 20 µM; 360,000 tested, 0.25% active; AID 588621, 2011;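 active means inhibition at 20 µM, scaled per plate between control wells, above about 37%, limit read from the data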;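 further: 0% = DMSO with enzyme and substrate and 100% = substrate only without enzyme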
#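 Test system: STEP tyrosine phosphatase / Reagent: OMFP at 25 µM / Doses: 20 µM, 1% DMSO / Read-out: percent inhibition scaled to no-enzyme and uninhibited-enzyme controls, plate-pattern corrected / Detection: FITC-channel fluorescence of OMFP product / Medium: Bis-Tris buffer pH 6.0, 2.5 mM DTT, 0.005% Tween 20 / Schedule: 20 min at room temperature, dark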
# Scp-1 inhibitor: Scp-1 phosphatase inhibitors, primary screen, biochemical, colorimetric, uHTS | Carboxy-terminal domain RNA polymerase II polypeptide A small phosphatase 1 (Homo … | Recombinant Scp1, phosphopeptide, malachite green phosphate absorbance | inhibition, % at 20 µM | 340,000 tested, 0.88% active | AID 493091, 2011;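 active means inhibition above about 50% at 20 µM, limit read from the data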;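 further: plate controls were DMSO wells with enzyme for no effect and wells lacking enzyme for full effect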
# Target sequence (Q9GZU7 76-261 limits assumed): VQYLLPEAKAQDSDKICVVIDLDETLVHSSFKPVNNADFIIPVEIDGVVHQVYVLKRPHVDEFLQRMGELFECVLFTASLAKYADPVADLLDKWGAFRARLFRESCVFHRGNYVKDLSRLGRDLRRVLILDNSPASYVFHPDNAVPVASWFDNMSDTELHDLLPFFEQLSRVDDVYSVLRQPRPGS
#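 Times: enzyme reaction 45 min at room temperature, colour 5 min, stabilisation 30 min. Material: SCP-1 catalytic fragment, aa 76-261. Medium: Acidic Tris acetate buffer with magnesium and detergent. Signal: colorimetric free-phosphate detection, absorbance 630 nm. Read-out basis: % inhibition of SCP-1 phosphate liberation. Reagent: Phosphorylated 17-residue peptide substrate.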
# LMPTP block: LMPTP phosphatase inhibitors, primary screen, biochemical, fluorescence intensity, uHTS; Low molecular weight phosphotyrosine protein phosphatase (Homo sapiens), P24666; recombinant LMPTP-A, OMFP fluorogenic substrate; inhibition, % at 20 µM; 360,000 tested, 0.22% active; AID 651560, 2012;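 active means compounds that cut the enzyme signal by at least half of the control window in the single-dose screen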;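 further: plate controls were DMSO wells with enzyme plus substrate for no effect and substrate without enzyme for full effect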
# Target sequence (P24666 whole entry, looked up): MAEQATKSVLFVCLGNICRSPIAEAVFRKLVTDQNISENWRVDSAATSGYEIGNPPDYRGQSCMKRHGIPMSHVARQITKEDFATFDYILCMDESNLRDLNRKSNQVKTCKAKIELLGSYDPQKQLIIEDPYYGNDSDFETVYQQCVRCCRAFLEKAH
#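 Buffer or medium: Bis-Tris pH 6.0, DTT, detergent; Assay system: LMPTP-A enzyme; Quantity: 0.625 nM enzyme; Detection: endpoint fluorescence intensity; Times: 50 min dark incubation at room temperature; Controls: substrate-only low control, DMSO enzyme-plus-substrate high control; Doses: single 20 µM dose; Read-out: percent inhibition versus substrate-only and uninhibited controls; Reagent: 400 µM OMFP.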
# DNMT1 block: human DNMT1 methyltransferase inhibitors, primary screen, biochemical, molecular beacon, fluorescence, HinP1I cleavage, uHTS. DNA (cytosine-5)-methyltransferase 1 (Homo sapiens), P26358. inhibition (reported as % activation of signal), % at 10 µM. 360,000 tested, 0.83% active. AID 588458, 2011; in the data active means inhibition above about 50%
# SUMO1-SIM PPI: modulators of SUMO1 protein-protein interactions, primary screen, biochemical, uHTS. Small ubiquitin-related modifier 1 (Homo sapiens), P63165. SUMO1 binding to a labelled peptide, TR-FRET, 1 h. inhibition, % at 20 µM. 360,000 tested, 0.33% active. AID 602429, 2012; in the data active means inhibition above about 37%
# Target sequence (P63165 whole entry, looked up): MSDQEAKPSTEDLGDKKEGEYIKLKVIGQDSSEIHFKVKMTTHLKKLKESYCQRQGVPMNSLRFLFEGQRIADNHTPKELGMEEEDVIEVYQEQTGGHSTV
# Scp1 confirm: Scp-1 phosphatase inhibitors, retest, confirmation, biochemical, colorimetric, single concentration; shares compounds with Scp-1 inhibitor; recombinant SCP-1 catalytic domain, phosphate release, malachite green absorbance; inhibition, % at 20 µM; 2,500 tested, 61% active; AID 540281, 2011;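 further: plate controls were DMSO with enzyme for no effect and buffer wells lacking enzyme for full effect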
# MG interference: colorimetric readout interference by compounds, confirmation, artefact control for Scp-1 inhibitor project, biochemical, single concentration. Colorimetric interference counterscreen, malachite green absorbance 630 nm. apparent inhibition (interference), % at 20 µM. 2,500 tested, under 10 active. shares compounds with Scp-1 inhibitor;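 further: compounds added after enzyme reaction finished so only phosphate colour detection is probed; plate controls were DMSO wells with completed Scp-1 reaction for no effect and substrate wells lacking enzyme for full effect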
# Scp-1 Tm shift: Scp-1 binding by thermal shift, confirmation, orthogonal assay for Scp-1 inhibitor project, biophysical, differential scanning fluorimetry; shares compounds with Scp-1 inhibitor; Recombinant SCP1, Sypro Orange thermal shift Tm; thermal shift relative to vanadate control, % at 40 µM; 1,500 tested, 25% active; AID 540329, 2011;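 active means substances whose mean melting-temperature shift, as a percentage of the reference inhibitor's shift, reaches about 5.3%, limit read from the data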;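 further: 0% = Tm of DMSO wells and 100% = Tm with sodium orthovanadate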
# Numbers without * were called inactive; / = no result given. Compounds with a hit are over-represented: about 1.7% of the library has one in this group of screens.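 How the source made its calls, unless noted: active means inhibition of at least 30% at 20 µM; inactive means the rest.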
SMILES,STEP block,Scp-1 inhibitor,LMPTP block,DNMT1 block,SUMO1-SIM PPI,Scp1 confirm,MG interference,Scp-1 Tm shift
O=C(CSc1ccsc1[N+](=O)[O-])NCc1ccco1,4.7,56.7*,3.6,29.0,-10.2,61.1*,-15.6,4.9
O=C(COC(=O)c1cc(Br)ccc1O)NC12CC3CC(CC(C3)C1)C2,-2.5,61.0*,-0.4,-2.5,1.6,-19.4,-16.9,/
COc1ccc(CNC(=O)c2cc3c(=O)n4ccccc4nc3n(Cc3cccnc3)c2=N)cc1,-3.2,5.2,14.9,2.5,-21.6,/,/,/
Cn1cnc(S(=O)(=O)N2CCCCC2c2cc(C(=O)Nc3cccc(C#N)c3)no2)c1 (centres undefined),1.4,/,-0.7,-0.5,-1.5,/,/,/
Cc1ccc(O)c(C(=O)c2cnn(C(=O)COc3ccc(Cl)cc3)c2)c1,31.7,82.2*,24.9,22.1,0.8,73.0*,-12.6,-15.2
COc1cc2cnc(-c3ccccc3)c(-c3cc(OC)c(OC)c(OC)c3)c2cc1OC,-1.3,61.3*,0.5,2.6,2.3,37.1*,0.1,-7.6
COc1ccc(-c2sc3cc4c(cc3c2C#CC2(O)CCCCC2)OCO4)cc1,-2.3,-0.2,3.2,-20.8,0.6,/,/,/
C/C(=N\Nc1nncc2ccccc12)c1ccc(C(C)(C)C)cc1,0.7,57.4*,3.6,-1.6,-6.1,-7.4,-5.2,/
N#Cc1c(SCC(=O)Nc2ccc(Cl)cc2Cl)sc2c(O)cc(=O)[nH]c12,7.4,40.6,21.9,20.9,4.3,/,/,/
Clc1ccc(OCc2nn3c(-c4ccco4)nnc3s2)c(Cl)c1,4.4,81.3*,31.5,38.7,0.3,70.1*,-10.9,1.6
O=C(Nc1ccc2oc(-c3ccccc3)nc2c1)c1cccnc1,-1.2,-7.0,-0.1,-1.3,12.7,/,/,/
CCC(=O)NCc1cc(-c2nn(C)c(=O)c3ccccc23)ccc1C,-1.9,-2.9,-1.6,0.8,8.8,/,/,/
COc1ccc(C)cc1NC(=O)CCCN1C(=O)CN(C)C1=O,0.0,-7.6,-2.4,-7.9,-0.5,-14.1,-15.8,/
Cc1ccc(S(=O)(=O)c2cc(Nc3ccccc3)ccc2O)cc1,-1.4,-5.8,1.9,-22.8,-6.6,/,/,/
S=c1[nH]nc(-c2ccco2)n1-c1ccccc1Cl,-1.7,-13.8,-2.9,-0.1,0.8,/,/,/
Cc1cc(CC(=O)O)c2oc(-c3ccoc3)cc(=O)c2c1,/,75.2*,/,/,/,45.9*,-15.3,5.0
CCN1C(=NCc2ccco2)N[C@@H](c2cccc(C(F)(F)F)c2)C(C(=O)OC)=C1C,-2.2,4.4,-1.4,2.8,-20.4,/,/,/
Cc1ccc(S(=O)(=O)N2CCC(C(=O)NC3CC(C)(C)NC(C)(C)C3)CC2)cc1,-4.0,-1.6,1.7,4.2,1.9,/,/,/
C[C@H](CO)N1C[C@H](C)[C@@H](CN(C)S(=O)(=O)c2ccccc2)Oc2ccc(NC(=O)c3ccncc3)cc2C1=O,1.6,7.2,0.6,2.7,3.6,/,/,/
C[C@H]1COc2cccc(N3CCSCC3)c2S(=O)(=O)N1,/,/,-1.7,/,6.5,/,/,/
CC[N+]1(C)CC2CCC(C)(C1)C2(C)C (centres undefined),1.9,55.5*,-2.2,-1.1,0.4,38.8*,-11.5,-29.1
C[n+]1cnc(-c2ccccc2)cc1-c1ccccc1,-2.8,100.8*,0.7,1.7,-23.4,85.8*,-12.3,-20.5

# Bioassay records (PubChem)
